Measurements collected from several papers.
Protocols differ between the studies behind these lines.
Observed: haemolysis
Host: human

CCCCCCCCCCCCNCc1ccc(CNC(=O)c2csc3nc[nH]c(=O)c23)cc1
haemolysis (100 µM; 1 h): ~3%

Oc1ccc(Cl)cc1C=NNc1nc(-c2ccc(F)cc2)cs1
haemolysis (10 µM; 30 min; pH 7.4): 3.11%

NCCc1ccc(Oc2ccc(-c3noc(-c4ccc(O)cc4)n3)cc2)cc1
haemolysis (4 µg/mL; 1 h): 2.5%

Fc1ccc(-c2csc(NN=Cc3cccs3)n2)cc1
haemolysis (10 µM; 30 min; pH 7.4): 11.4%

C=C1CC[C@@H]2C(C)(C)CCC[C@@]2(C)[C@@H]1CC/C(C)=C/C(=O)OC
haemolysis (500 µg/mL; 3 h): 50%

Cc1ccc(C=NNc2nc(-c3ccc(F)cc3)cs2)o1
haemolysis (10 µM; 30 min; pH 7.4): 1.2%

CCN(CC)CCCC(C)Nc1ccnc2cc(Cl)ccc12 (stereo not shown)
haemolysis (100 mM; 45 min): 28.7%

O=C(O)CN(CCN(CC(=O)O)CC(=O)O)CC(=O)O
haemolysis (200 µM; 1 h; pH 7.2): ≤ 1%

C=C1CC[C@@H]2[C@](C)(CCC[C@]2(C)C(=O)O)[C@H]1CC/C(C)=C/C(=O)O
haemolysis (350 µg/mL; 3 h): 50%

OC(Cn1cncn1)(Cn1cncn1)c1ccc(F)cc1F
haemolysis (2 µg/mL; 1 h): 3.79%

Cc1ccc(C=NNc2nc(-c3ccc(F)cc3)cs2)c(Br)c1
haemolysis (100 µM; 30 min; pH 7.4): 31.6%

c1ccc(CN(CCN(Cc2ccccn2)Cc2ccccn2)Cc2ccccn2)nc1
haemolysis (200 µM; 1 h; pH 7.2): ≤ 1%

C[C@@H]1[C@H](O)[C@@H](C)/C=C/C=C/C=C/C=C/C=C/C=C/C=C/[C@H](O[C@@H]2O[C@H](C)[C@@H](O)[C@H](N)[C@@H]2O)C[C@@H]2O[C@](O)(C[C@@H](O)C[C@@H](O)[C@H](O)CC[C@@H](O)C[C@@H](O)CC(=O)O[C@H]1C)C[C@H](O)[C@H]2C(=O)O
haemolysis (8 µg/mL; 1 h): 102%
